Data published in ChEMBL document CHEMBL1154181 (J Med Chem, 2009).

Key:
Mus musculus [1] = experiment: (§1) Antinociceptive activity against thermal nociception in po dosed CD1 mouse assessed as increase in latency period to elicit jumping or hind paw licking measured after 15 to 90 mins postdose by hot plate method; type: functional
[2] = target: T1, Alpha-2A adrenergic receptor (Homo sapiens, UniProt P08913); experiment: Displacement of [3H][…] from human recombinant adrenergic alpha2A receptor expressed in insect Sf9 cells after 60 mins
T1 sequence (P08913 whole entry): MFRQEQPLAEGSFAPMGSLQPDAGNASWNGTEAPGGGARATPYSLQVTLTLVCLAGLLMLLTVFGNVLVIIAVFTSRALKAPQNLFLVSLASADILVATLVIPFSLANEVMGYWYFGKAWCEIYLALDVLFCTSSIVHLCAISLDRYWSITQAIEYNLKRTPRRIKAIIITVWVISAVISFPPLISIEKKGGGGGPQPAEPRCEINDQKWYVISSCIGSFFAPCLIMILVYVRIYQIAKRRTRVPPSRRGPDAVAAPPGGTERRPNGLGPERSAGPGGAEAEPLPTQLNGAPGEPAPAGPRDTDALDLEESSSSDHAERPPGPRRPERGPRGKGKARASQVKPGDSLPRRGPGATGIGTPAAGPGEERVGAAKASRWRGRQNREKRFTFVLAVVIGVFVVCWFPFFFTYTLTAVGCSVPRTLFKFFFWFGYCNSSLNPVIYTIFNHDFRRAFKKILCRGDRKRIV

[3] = target: T2, Alpha-2C adrenergic receptor (Homo sapiens) (UniProt P18825); experiment: Inhibition of radioligand binding to human adrenergic Alpha-2C receptor at 10 uM after 60 mins
T2 sequence (whole entry): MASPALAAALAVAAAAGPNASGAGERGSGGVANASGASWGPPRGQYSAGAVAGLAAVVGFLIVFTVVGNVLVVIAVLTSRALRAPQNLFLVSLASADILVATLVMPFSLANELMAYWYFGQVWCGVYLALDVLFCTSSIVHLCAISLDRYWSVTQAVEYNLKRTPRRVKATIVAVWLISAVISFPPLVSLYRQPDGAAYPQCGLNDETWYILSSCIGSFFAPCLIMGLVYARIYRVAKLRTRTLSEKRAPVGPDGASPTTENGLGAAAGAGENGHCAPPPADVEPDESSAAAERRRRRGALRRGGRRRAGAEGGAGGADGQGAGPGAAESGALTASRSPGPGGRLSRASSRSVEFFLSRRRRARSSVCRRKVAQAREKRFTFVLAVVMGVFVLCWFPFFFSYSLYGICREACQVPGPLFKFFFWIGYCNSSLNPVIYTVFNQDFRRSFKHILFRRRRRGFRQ

Mus musculus [4] = experiment: Antinociceptive activity against radiant heat-induced nociception in CD1 mouse assessed as tail withdrawal latency at 1 mg/kg, po measured after 15 to 120 mins postdose by tail flick test in presence of 0.1 to 1 mg/kg, ip alpha-1-adrenergic receptor antagonist prazosin administered 15 mins before compound infusion; type: functional
Method in brief: (§2)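 Male CD-1 mice given prazosin ip (0.1 or 1 mg/kg) 15 min before oral dosing at 1 mg/kg. Tail flick: radiant heat 3–4 cm from the tail tip, cut-off 15 s. Hot plate: 48.5 °C, cut-off 60 s. Baseline is the mean of three readings 15 min apart. Latency followed over time and expressed as %MPE.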

[5] = target: T3, Alpha-1A adrenergic receptor (Rattus norvegicus) (UniProt P43140); experiment: Inhibition of [3H]prazosin binding to adrenergic alpha1A receptor in Wistar rat submaxillary gland at 10 uM after 60 mins
T3 sequence (whole entry): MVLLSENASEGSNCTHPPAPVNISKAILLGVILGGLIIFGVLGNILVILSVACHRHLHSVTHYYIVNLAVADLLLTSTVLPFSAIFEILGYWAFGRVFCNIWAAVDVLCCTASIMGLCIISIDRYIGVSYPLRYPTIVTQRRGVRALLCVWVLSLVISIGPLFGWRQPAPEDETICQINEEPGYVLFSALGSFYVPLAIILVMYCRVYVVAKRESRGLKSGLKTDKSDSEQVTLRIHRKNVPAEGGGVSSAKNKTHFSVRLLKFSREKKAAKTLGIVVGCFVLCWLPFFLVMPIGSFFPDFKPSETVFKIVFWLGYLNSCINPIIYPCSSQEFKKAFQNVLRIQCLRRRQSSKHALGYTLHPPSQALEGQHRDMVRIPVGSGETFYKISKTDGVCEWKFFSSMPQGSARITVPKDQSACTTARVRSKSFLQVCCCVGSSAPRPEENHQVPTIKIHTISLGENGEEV
Method in brief: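 Wistar rat submaxillary gland membranes with 0.25 nM [3H]-prazosin. Nonspecific binding defined by 10 μM phentolamine. Buffer 50 mM Tris-HCl pH 7.4, 0.5 mM EDTA. Incubated 60 min at 25 °C, then filtered and counted. Duplicate; 1% DMSO final.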

Mus musculus [6] = experiment: Ratio of morphine ED50 to compound ED50 for antinociceptive activity against thermal nociception in po dosed CD1 mouse; type: functional
Method in brief: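 Compound and morphine were dosed po in male CD-1 mice. Hot plate was held at 48.5 ± 0.1 °C, scored as paw lick, jerk or jump, with a 60 s cutoff, read at 15–90 min. Tail flick used radiant heat with a 15 s cutoff. Baseline was the mean of three readings. Peak-time %MPE was made quantal, and ED50 came from at least four groups of six mice.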

Mus musculus [7] = experiment: as §1, with “method in presence of 2 mg/kg, ip alpha-2-adrenergic receptor antagonist yohimbine hydrochloride administered 30 mins before compound infusion” for “method”; type: functional
Method in brief: (§3)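 Antagonist given ip 30 min before oral dosing (naloxone 1, mecamylamine 2, yohimbine 2, CGP 35348 50 mg/kg). Hot plate at 48.5 ± 0.1 °C inside a cylinder, cut-off 60 s; latencies at 15–90 min as %MPE. Peak-time quantal response (≥50% MPE); ED50 from at least four groups of six male CD-1 mice.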

Mus musculus [8] = experiment: as §1, with “method in presence of 50 mg/kg, ip GABAB receptor antagonist CGP 35348 administered 30 mins before compound infusion” for “method”; type: functional; method in brief: as §3
Mus musculus [9] = experiment: (§4) Antinociceptive activity against thermal nociception in po dosed CD1 mouse assessed as latency period to elicit jumping or hind paw licking at 1 mg/kg, po measured after 15 to 90 mins postdose by hot plate method; type: functional
Method in brief: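 Male CD-1 mice (25–30 g), dosed orally at 1 mg/kg. Tail flick: radiant heat focused 3–4 cm from the tail tip, cut-off 15 s at 15 V. Hot plate: 48.5 ± 0.1 °C, licking, paw jerk or jump, cut-off 60 s. Baseline is the mean of three readings 15 min apart. Latency followed to 120 min (tail) or 90 min (plate); data as %MPE.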

Mus musculus [10] = experiment: Antinociceptive activity against radiant heat-induced nociception in po dosed CD1 mouse assessed as increase in tail withdrawal latency measured after 15 to 120 mins postdose by tail flick test in presence of 1 mg/kg, ip opioid receptor antagonist naloxone hydrochloride administered 30 mins before compound infusion; type: functional
Method in brief: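 Antagonist given ip 30 min before oral dosing (naloxone 1, mecamylamine 2, yohimbine 2, CGP 35348 50 mg/kg). Tail flick with radiant heat at the tail tip, cut-off 15 s; latencies at 15–120 min converted to %MPE. Peak-time quantal response (≥50% MPE); ED50 from at least four groups of six male CD-1 mice.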

Mus musculus [11] = experiment: as §4, with “method in presence of 0.1 to 1 mg/kg, ip alpha-1-adrenergic receptor antagonist prazosin administered 15 mins before compound infusion” for “method”; type: functional; method in brief: as §2

IC50 [2]: 0.32 µM
Emax [3]: 71%
Emax [5]: 101%
SMILES: C=Cc1c(C)nn(CCCN2CCN(c3ccc(C)cc3)CC2)c(=O)c1N
ED50 (Mus musculus [1]): 0.5 mg/kg
Activity (Mus musculus [4]): 120 min
Ratio ED50 (Mus musculus [6]): 4
ED50 (Mus musculus [7]): 8.6 mg/kg
ED50 (Mus musculus [8]): 0.6 mg/kg
Activity (Mus musculus [9]): 30 min
ED50 (Mus musculus [10]): 1.2 mg/kg
Activity (Mus musculus [11]): 120 min
